Assay [1] has as its system T47D. The assay can be described thus: Growth inhibition of human T47D cells incubated for 72 hrs by CCK8 assay. The assay is classed as functional, cell-based.
For assay [2], the system named is MCF7. The assay is described as follows: Growth inhibition of human MCF7 cells incubated for 72 hrs by CCK8 assay. The assay is classed as functional, cell-based. The settings on record: MCF7, 72 h.
Assay [3] has as its system NCI-H460. The assay is described as follows: Growth inhibition of human H460 cells incubated for 72 hrs by CCK8 assay. It counts as functional, cell-based. The note with it: NCI-H460, 72 h.
Assay [4] has as its system NCI-H1299. The assay is described as follows: Growth inhibition of human H1299 cells incubated for 72 hrs by CCK8 assay. The assay is classed as functional, cell-based. The settings on record: NCI-H1299, 72 h.
Assay [5] concerns A549. The assay is described as follows: Growth inhibition of human A549 cells incubated for 72 hrs by CCK8 assay. The assay is classed as functional, cell-based. The settings on record: A549, 72 h.
Assay [6] addresses CDK6/cyclin D3 (Homo sapiens) (UniProt P30281+Q00534). The assay can be described thus: Inhibition of human CDK6/CyclinD3 at 1 uM by enzymatic radiometric assay. It counts as protein-complex assay.
For assay [7], the target named is CDK4/Cyclin D3 (Homo sapiens) (UniProt P11802+P30281). The assay is described as follows: Inhibition of human CDK4/CyclinD3 at 1 uM by enzymatic radiometric assay. The assay is classed as protein-complex assay. A digest of the protocol:
(§1)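 Kinase panel run through the Eurofins KinaseProfiler, with compound at a fixed 1 µM. Values are means of two independent experiments.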

The target of assay [8] is Vascular endothelial growth factor receptor 2 (Homo sapiens, UniProt P35968). The assay is described as follows: Inhibition of human VEGFR2 at 1 uM by enzymatic radiometric assay.
Chain of Vascular endothelial growth factor receptor 2 (P35968 whole entry): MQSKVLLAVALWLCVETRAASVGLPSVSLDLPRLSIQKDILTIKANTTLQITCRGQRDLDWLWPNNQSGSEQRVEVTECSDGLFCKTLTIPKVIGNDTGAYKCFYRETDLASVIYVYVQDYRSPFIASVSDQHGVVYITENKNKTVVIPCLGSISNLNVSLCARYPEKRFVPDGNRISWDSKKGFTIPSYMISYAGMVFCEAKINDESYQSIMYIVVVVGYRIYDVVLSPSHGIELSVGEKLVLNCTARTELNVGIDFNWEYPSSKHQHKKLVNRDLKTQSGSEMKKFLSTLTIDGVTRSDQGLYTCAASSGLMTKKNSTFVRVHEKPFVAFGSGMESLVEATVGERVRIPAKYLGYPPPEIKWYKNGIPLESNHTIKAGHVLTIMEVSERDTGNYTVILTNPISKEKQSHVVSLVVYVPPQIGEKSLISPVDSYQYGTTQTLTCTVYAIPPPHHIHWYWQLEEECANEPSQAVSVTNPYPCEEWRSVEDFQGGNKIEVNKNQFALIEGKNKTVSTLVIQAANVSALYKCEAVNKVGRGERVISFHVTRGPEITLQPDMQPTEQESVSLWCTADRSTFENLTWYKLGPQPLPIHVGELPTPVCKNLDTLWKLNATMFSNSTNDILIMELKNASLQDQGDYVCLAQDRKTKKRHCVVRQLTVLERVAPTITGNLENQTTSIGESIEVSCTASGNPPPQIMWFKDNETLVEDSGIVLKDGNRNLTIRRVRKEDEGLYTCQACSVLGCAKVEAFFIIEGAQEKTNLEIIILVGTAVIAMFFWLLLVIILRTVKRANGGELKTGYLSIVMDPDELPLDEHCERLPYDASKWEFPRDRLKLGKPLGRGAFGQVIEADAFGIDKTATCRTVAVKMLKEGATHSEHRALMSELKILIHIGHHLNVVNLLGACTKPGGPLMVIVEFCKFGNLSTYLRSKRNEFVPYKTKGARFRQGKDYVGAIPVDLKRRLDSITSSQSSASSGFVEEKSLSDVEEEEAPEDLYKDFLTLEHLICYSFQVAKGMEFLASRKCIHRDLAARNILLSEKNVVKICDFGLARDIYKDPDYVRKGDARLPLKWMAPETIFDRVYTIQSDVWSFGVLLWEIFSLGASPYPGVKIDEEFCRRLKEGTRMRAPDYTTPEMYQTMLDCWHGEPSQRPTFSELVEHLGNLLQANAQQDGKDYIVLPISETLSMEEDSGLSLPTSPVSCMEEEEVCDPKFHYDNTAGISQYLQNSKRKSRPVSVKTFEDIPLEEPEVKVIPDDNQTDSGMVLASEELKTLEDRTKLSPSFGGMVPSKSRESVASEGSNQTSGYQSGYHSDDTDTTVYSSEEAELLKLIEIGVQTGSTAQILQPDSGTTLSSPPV
The target of assay [9] is Cyclin-dependent kinase 2/cyclin E1 (Homo sapiens) (UniProt P24864+P24941). The assay can be described thus: Inhibition of human CDK2/CyclinE at 1 uM by enzymatic radiometric assay. The assay is classed as protein-complex assay. The essentials:
as §1

The target of assay [10] is CDK2/Cyclin A2 (Homo sapiens) (UniProt P24941+P20248). The assay is described as follows: Inhibition of human CDK2/CyclinA at 1 uM by enzymatic radiometric assay. It counts as protein-complex assay. The essentials:
as §1

Assay [11] concerns the target Cyclin-dependent kinase 1/cyclin B1 (Homo sapiens) (UniProt P06493+P14635). The assay is described as follows: Inhibition of human CDK1/CyclinB at 1 uM by enzymatic radiometric assay. It counts as protein-complex assay. A digest of the protocol:
as §1

Assay [12] addresses CDK3/Cyclin E (Homo sapiens) (UniProt P24864+Q00526). The assay can be described thus: Inhibition of human CDK3/CyclinE at 1 uM by enzymatic radiometric assay. It counts as protein-complex assay. The essentials: as §1
The target in assay [13] is T1, Cyclin-dependent kinase 5/CDK5 activator 1 (Homo sapiens) (UniProt Q00535+Q15078). The assay is described as follows: Inhibition of human CDK5/p25 at 1 uM by enzymatic radiometric assay. It counts as protein-complex assay.
T1 sequence (Q00535 whole entry): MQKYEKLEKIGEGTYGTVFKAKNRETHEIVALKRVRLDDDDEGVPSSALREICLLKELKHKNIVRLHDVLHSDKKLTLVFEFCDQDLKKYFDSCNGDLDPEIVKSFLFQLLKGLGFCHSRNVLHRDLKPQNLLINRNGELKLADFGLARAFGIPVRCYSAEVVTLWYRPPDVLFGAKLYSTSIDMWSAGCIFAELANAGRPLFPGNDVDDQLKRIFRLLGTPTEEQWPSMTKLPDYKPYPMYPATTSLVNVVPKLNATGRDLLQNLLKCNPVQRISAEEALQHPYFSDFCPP
T1 sequence (Q15078 99-307 partner limits assumed): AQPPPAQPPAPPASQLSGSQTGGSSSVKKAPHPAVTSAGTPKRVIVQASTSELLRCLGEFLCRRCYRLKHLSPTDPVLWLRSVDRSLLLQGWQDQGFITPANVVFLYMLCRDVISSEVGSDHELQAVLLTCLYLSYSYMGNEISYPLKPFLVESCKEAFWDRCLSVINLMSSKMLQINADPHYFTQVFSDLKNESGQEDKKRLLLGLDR
Assay [14] has as its target T1, Cyclin-dependent kinase 5/CDK5 activator 1 (Homo sapiens). The assay can be described thus: Inhibition of human CDK5/p35 at 1 uM by enzymatic radiometric assay. It counts as protein-complex assay.
Assay [15] deals with CDK7/Cyclin H/MNAT1 (Homo sapiens) (UniProt P51946+P50613+P51948). The assay can be described thus: Inhibition of human CDK7/CyclinH/MAT1 at 1 uM by enzymatic radiometric assay. It counts as protein-complex assay.
For assay [16], the target named is CDK9/cyclin T1 (Homo sapiens) (UniProt O60563+P50750). The assay is described as follows: Inhibition of human CDK9/CyclinT1 at 1 uM by enzymatic radiometric assay. The assay is classed as protein-complex assay.
Assay [17] has as its target CDK12/Cyclin K (Homo sapiens) (UniProt O75909+Q9NYV4). The assay is described as follows: Inhibition of human CDK12/CyclinK at 1 uM by enzymatic radiometric assay. The assay is classed as protein-complex assay. A digest of the protocol:
as §1

The target of assay [18] is CDK18/Cyclin Y (Homo sapiens) (UniProt Q07002+Q8ND76). The assay is described as follows: Inhibition of human CDK18/CyclinY at 1 uM by enzymatic radiometric assay. It counts as protein-complex assay. The essentials: as §1
The test system of assay [19] is T47D. The assay can be described thus: Growth inhibition of human T47D cells incubated for 72 hrs at 10 uM by CCK8 assay. The settings on record: read-out: GI. It counts as functional. The essentials:
(§2)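 CCK8 viability assay on a panel of human cancer cell lines, with an initial screen at fixed concentrations of 1 µM and 10 µM.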

Assay [20] has as its system T47D. The assay is described as follows: Growth inhibition of human T47D cells incubated for 72 hrs at 1 uM by CCK8 assay. The assay is classed as functional. The note with it: read-out: GI. A digest of the protocol: as §2
Assay [21] deals with A549. The assay can be described thus: Growth inhibition of human A549 cells incubated for 72 hrs at 10 uM by CCK8 assay. The assay is classed as functional. The settings on record: A549, 72 h, read-out: GI. The essentials: as §2
For assay [22], the system named is A549. The assay can be described thus: Growth inhibition of human A549 cells incubated for 72 hrs at 1 uM by CCK8 assay. The assay is classed as functional. The settings on record: A549, 72 h, read-out: GI. The essentials:
as §2

Assay [23] relates to NCI-H460. The assay can be described thus: Growth inhibition of human H460 cells incubated for 72 hrs at 10 uM by CCK8 assay. The note with it: NCI-H460, 72 h, read-out: GI. It counts as functional. The essentials: as §2
The test system of assay [24] is NCI-H460. The assay can be described thus: Growth inhibition of human H460 cells incubated for 72 hrs at 1 uM by CCK8 assay. The settings on record: NCI-H460, 72 h, read-out: GI. It counts as functional. A digest of the protocol:
as §2

In assay [25] the test system is NCI-H1299. The assay can be described thus: Growth inhibition of human H1299 cells incubated for 72 hrs at 10 uM by CCK8 assay. The settings on record: NCI-H1299, 72 h, read-out: GI. The assay is classed as functional. A digest of the protocol:
as §2

For assay [26], the system named is NCI-H1299. The assay can be described thus: Growth inhibition of human H1299 cells incubated for 72 hrs at 1 uM by CCK8 assay. The assay is classed as functional. The settings on record: NCI-H1299, 72 h, read-out: GI. A digest of the protocol:
as §2

For assay [27], the system named is HeLa. The assay can be described thus: Growth inhibition of human HeLa cells incubated for 72 hrs at 10 uM by CCK8 assay. It counts as functional. The note with it: read-out: GI. The essentials: as §2
Assay [28] has as its system HeLa. The assay can be described thus: Growth inhibition of human HeLa cells incubated for 72 hrs at 1 uM by CCK8 assay. The assay is classed as functional. The settings on record: read-out: GI. A digest of the protocol:
as §2

Assay [29] has as its system OVCAR-5. The assay can be described thus: Growth inhibition of human OVCAR5 cells incubated for 72 hrs at 10 uM by CCK8 assay. It counts as functional. The settings on record: OVCAR-5, 72 h, read-out: GI. A digest of the protocol: as §2
The subject of assay [30] is OVCAR-5. The assay can be described thus: Growth inhibition of human OVCAR5 cells incubated for 72 hrs at 1 uM by CCK8 assay. It counts as functional. The note with it: OVCAR-5, 72 h, read-out: GI. The essentials: as §2
For assay [31], the system named is SiHa. The assay is described as follows: Growth inhibition of human SiHa cells incubated for 72 hrs at 10 uM by CCK8 assay. The assay is classed as functional. The settings on record: read-out: GI. A digest of the protocol: as §2
The test system of assay [32] is SiHa. The assay is described as follows: Growth inhibition of human SiHa cells incubated for 72 hrs at 1 uM by CCK8 assay. It counts as functional. The note with it: read-out: GI. A digest of the protocol: as §2
Assay [33] deals with T47D. The assay can be described thus: Induction of cell cycle arrest in human T47D cells assessed as increase in G0/G1 phase accumulation incubated for 24 hrs by flow cytometry. The assay is classed as functional, cell-based.
The test system of assay [34] is T47D. The assay is described as follows: Induction of apoptosis in human T47D cells assessed as viable cells level at 5 uM incubated for 48 hrs by annexin V-FITC and propidium iodide staining based flow cytometry (reference value: 96%). The assay is classed as functional.
In assay [35] the test system is T47D. The assay can be described thus: Induction of apoptosis in human T47D cells assessed as early apoptotic cells level at 5 uM incubated for 48 hrs by annexin V-FITC and propidium iodide staining based flow cytometry (reference value: 0.75%). It counts as functional.
Assay [36] deals with T47D. The assay can be described thus: Induction of apoptosis in human T47D cells assessed as late apoptotic cells level at 5 uM incubated for 48 hrs by annexin V-FITC and propidium iodide staining based flow cytometry (reference value: 0.48%). The assay is classed as functional.
Assay [37] relates to T47D. The assay can be described thus: Induction of apoptosis in human T47D cells assessed as necrotic cells level at 5 uM incubated for 48 hrs by annexin V-FITC and propidium iodide staining based flow cytometry (reference value: 2.79%). The assay is classed as functional.

This note sets out measurements from ChEMBL document CHEMBL4052710 (Bioorg Med Chem Lett, 2017).

SMILES strings stand for the structures. The source made the active and inactive calls. The rule behind the calls is not given here. Some results are limits rather than exact numbers.

Chain of CDK3/Cyclin E (Homo sapiens) (P24864 whole entry, looked up): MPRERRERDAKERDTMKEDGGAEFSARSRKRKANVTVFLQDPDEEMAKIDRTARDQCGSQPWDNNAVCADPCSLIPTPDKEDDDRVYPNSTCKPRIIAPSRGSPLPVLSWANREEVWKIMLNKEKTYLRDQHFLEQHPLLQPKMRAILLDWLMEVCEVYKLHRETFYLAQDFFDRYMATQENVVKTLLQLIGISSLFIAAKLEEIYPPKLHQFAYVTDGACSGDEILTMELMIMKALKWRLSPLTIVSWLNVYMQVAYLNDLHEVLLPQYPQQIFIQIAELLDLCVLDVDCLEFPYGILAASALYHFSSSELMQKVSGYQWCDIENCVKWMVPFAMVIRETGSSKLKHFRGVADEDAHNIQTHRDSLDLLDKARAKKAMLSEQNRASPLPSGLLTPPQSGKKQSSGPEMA
Chain of CDK3/Cyclin E (Homo sapiens) (Q00526 whole entry, looked up): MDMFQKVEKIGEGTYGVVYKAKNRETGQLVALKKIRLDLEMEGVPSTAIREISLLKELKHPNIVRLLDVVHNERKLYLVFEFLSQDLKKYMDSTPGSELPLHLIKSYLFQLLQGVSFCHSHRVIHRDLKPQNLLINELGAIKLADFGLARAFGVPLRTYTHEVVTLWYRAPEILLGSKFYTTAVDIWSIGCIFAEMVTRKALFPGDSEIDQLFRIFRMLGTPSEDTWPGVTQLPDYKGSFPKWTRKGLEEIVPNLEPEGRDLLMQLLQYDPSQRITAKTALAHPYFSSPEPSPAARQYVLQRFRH
Chain of Cyclin-dependent kinase 1/cyclin B1 (Homo sapiens) (P06493 whole entry, looked up): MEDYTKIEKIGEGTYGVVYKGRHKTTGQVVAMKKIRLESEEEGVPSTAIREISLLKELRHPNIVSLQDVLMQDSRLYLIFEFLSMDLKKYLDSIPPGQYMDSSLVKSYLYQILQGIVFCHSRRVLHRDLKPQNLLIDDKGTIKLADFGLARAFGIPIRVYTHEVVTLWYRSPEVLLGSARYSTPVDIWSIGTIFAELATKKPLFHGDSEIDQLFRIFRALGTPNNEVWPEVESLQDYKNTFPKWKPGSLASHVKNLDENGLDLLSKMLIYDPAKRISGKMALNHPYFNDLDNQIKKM
Chain of Cyclin-dependent kinase 1/cyclin B1 (Homo sapiens) (P14635 whole entry, looked up): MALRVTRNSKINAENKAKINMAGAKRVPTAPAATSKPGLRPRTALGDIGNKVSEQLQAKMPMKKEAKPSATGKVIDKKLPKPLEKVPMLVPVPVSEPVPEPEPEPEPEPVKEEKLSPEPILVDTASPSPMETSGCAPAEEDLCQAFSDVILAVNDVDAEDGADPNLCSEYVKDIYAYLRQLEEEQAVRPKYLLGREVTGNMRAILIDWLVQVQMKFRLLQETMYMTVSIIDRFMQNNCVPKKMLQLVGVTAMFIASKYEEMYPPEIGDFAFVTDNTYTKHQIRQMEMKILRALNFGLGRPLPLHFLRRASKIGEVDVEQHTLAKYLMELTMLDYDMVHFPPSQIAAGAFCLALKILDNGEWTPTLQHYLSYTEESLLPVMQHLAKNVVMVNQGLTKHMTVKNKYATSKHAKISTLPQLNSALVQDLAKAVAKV

As to `COc1cc2nccc(Oc3ccc(NC(=O)C4(C(=O)Nc5ccc(F)cc5)CC4)cc3)c2cc1OC` [CABOZANTINIB], the IC50 in [1] turned out to be 4.45 µM; in [2], 2.89 µM; in [3], 5.67 µM; in [4], 1.92 µM; in assay [5] it was 4.45 µM.

Take `CN(C)C(=O)c1cc2cnc(Nc3ccc(NC(=O)C4(C(=O)Nc5ccc(O)cc5)CC4)cc3)nc2n1C1CCCC1`: the inhibition was found to be 86% in assay [6]; 95% in [7]; 36% in [8]; 88% in assay [9]; 90% in assay [10]; 90% in [11]. The inhibition in [12] is 89%; in assay [13] it was 94%; in assay [14], 88%; in assay [15], -9%; in assay [16], 26%; in [17], 23%. Also, the inhibition in assay [18] was 0%. Moreover, the inhibition of growth at 10 µM came out at 95.8% in assay [19]; 94.4% in [21]; 104% in assay [23]; 89.7% in assay [25]; 99.9% in assay [27]; 90.9% in assay [29]. For the same molecule, the inhibition of growth at 10 µM in assay [31] is 94.3%. Besides, the inhibition of growth at 1 µM came out at 91.5% in assay [20]; 93.6% in assay [22]; 90.4% in [24]; 87.4% in assay [26]; 62.3% in assay [28]; 80.7% in assay [30]. In addition, the inhibition of growth at 1 µM in [32] came to 69.5%.

For `CN(C)C(=O)c1cc2cnc(Nc3ccc(N4CCNCC4)cn3)nc2n1C1CCCC1` [RIBOCICLIB], the IC50 is greater than 10 µM in assay [2], greater than 10 µM in [3], 7.64 µM in assay [4] and greater than 10 µM in [5]. Further, in [33], the result was Active. The Activity is listed as 94.8% in assay [34], 0.34% in [35], 2.91% in assay [36] and 1.94% in assay [37].
